ChEMBL document CHEMBL4308919, “Discovery of TD-0212, an Orally Active Dual Pharmacology AT1 Antagonist and Neprilysin Inhibitor (ARNI)” (ACS Med Chem Lett, 2019)

Key:
[1] = target: T1, Type-1 angiotensin II receptor (Homo sapiens, UniProt P30556); assay: Displacement of Europium-labeled angiotensin-2 from human AT1 receptor expressed in CHOK1 cell membranes after 120 mins by DELFIA
T1 sequence (P30556 whole entry): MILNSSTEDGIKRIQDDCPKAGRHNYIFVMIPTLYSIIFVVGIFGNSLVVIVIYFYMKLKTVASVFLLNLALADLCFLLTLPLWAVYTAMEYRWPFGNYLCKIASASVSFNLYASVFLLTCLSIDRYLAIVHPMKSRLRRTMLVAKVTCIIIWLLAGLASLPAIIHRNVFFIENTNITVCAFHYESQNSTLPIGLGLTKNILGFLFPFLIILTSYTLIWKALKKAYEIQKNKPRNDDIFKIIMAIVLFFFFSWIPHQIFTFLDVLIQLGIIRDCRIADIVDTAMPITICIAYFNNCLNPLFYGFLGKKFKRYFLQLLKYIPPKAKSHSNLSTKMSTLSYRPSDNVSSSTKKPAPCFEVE

Rattus norvegicus = assay: In vivo antagonist activity at AT1 receptor in Sprague-Dawley rat assessed as inhibition of angiotensin-2-induced pressor response at 3 mg/kg, iv treated for 5 mins at 15 mins post 2 doses of angiotensin-2 treatment at 15 minutes apart followed by ANP treatment and subsequent angiotensin-2 re-challenge after 60 mins relative to control; type: functional
In short: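 Rat pharmacodynamic assay with intravenous dosing to exclude oral absorption. AT1 antagonism is read in the same animal as inhibition of the angiotensin-II-evoked pressor response. NEP inhibition is read as potentiation of ANP-induced elevation of urinary cGMP output, relative to vehicle.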

Neprilysin = Neprilysin (Homo sapiens, UniProt P08473); assay: Inhibition of NEP (unknown origin) preincubated for 10 mins followed by fluorogenic substrate addition and measured after 20 mins by fluorescence assay
Chain of Neprilysin (P08473 whole entry): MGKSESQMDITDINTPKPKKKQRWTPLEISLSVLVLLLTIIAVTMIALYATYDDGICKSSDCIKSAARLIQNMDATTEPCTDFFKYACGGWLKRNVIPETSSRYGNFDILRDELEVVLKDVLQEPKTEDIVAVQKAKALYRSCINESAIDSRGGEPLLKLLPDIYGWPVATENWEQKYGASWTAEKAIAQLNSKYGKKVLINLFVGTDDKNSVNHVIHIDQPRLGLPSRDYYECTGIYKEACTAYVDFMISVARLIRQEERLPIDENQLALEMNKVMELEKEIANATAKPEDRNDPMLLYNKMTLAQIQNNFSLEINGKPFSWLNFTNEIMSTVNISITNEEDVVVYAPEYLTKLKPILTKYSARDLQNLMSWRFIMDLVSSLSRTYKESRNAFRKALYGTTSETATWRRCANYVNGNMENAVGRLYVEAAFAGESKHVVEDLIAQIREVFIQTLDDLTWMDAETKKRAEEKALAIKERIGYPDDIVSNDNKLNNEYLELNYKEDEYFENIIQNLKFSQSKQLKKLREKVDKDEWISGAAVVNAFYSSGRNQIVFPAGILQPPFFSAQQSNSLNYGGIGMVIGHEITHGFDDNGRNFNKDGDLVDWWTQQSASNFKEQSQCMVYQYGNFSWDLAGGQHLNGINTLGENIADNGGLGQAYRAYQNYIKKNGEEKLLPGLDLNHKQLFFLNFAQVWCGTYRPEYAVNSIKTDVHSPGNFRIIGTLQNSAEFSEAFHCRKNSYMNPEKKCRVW

[2] = target: T2, Type-1 angiotensin II receptor (Homo sapiens) (UniProt P30556); assay: Antagonist activity at AT1 receptor (unknown origin) by inositol phosphate accumulation assay relative to control; type: functional
T2 sequence (whole entry): T1 sequence (P30556 whole entry)

Row | Structure (SMILES) | Ki [1] | inhibition in vivo at 3 mg/kg (Rattus norvegicus) | further results
1 | CCCOc1nc(CC)c(CNC(=O)[C@@H](CS)CC(C)C)n1Cc1ccc(-c2ccccc2C(=O)O)cc1 | 0.00251 µM | 65% | –
2 | CCCCc1nc(Cl)c(CO)n1Cc1ccc(-c2ccccc2-c2nn[nH]n2)cc1 [LOSARTAN] | – | – | IC50 (Neprilysin): > 10 µM
3 | CCCCc1nc(Cl)c(CNC(=O)C(CS)C(C)C)n1Cc1ccc(-c2ccccc2C(=O)O)cc1 (racemic) | 0.126 µM | – | –
4 | CCCCc1nc(C)c(CNC(=O)[C@@H](CS)CC(C)C)n1Cc1ccc(-c2ccccc2C(=O)O)cc1 | 0.0501 µM | – | –
5 | CCCCc1nc(Cl)c(CNC(=O)C(CS)Cc2ccc(-c3ccccc3)cc2)n1Cc1ccc(-c2ccccc2C(=O)O)cc1 (racemic) | 0.398 µM | – | –
6 | CCCCc1nc(Cl)c(CNC(=O)C(CS)CC(C)C)n1Cc1ccc(-c2ccccc2-c2nnn[nH]2)cc1 (racemic) | 0.01 µM | – | –
7 | CCCCc1nc(CC)c(CNC(=O)[C@@H](S)CC(C)C)n1Cc1ccc(-c2ccccc2C(=O)O)cc1 | 0.0398 µM | 18% | –
8 | CCOc1nc(CC)c(CNC(=O)[C@@H](CS)CC(C)C)n1Cc1ccc(-c2ccccc2C(=O)O)cc1F | 0.000794 µM | 85% | –
9 | CCCCc1nc(C)c(CNC(=O)[C@@H](S)CC(C)C)n1Cc1ccc(-c2ccccc2C(=O)O)cc1 | 0.2 µM | – | –
10 | O=C(O)CNC(=O)C(CS)Cc1ccccc1 (stereo not drawn) [THIORPHAN] | > 10 µM | – | –
11 | CCCCc1nc(Cl)c(CO)n1Cc1ccc(-c2ccccc2-c2nnn[nH]2)cc1 [LOSARTAN] | – | 67% | % IP accumulation [2]: 87%
12 | CCCCc1nc(Cl)c(CNC(=O)C(CS)Cc2cccc3ccccc23)n1Cc1ccc(-c2ccccc2C(=O)O)cc1 (racemic) | 0.398 µM | – | –
13 | CCOc1nc(CC)c(CNC(=O)[C@@H](CS)CC(C)C)n1Cc1ccc(-c2ccccc2C(=O)O)cc1 | 0.00126 µM | 67% | –
14 | CCOc1nc(CC)c(CNC(=O)[C@@H](S)CC(C)C)n1Cc1ccc(-c2ccccc2C(=O)O)cc1 | 0.00631 µM | 57% | –
15 | CCCCc1nc(Cl)c(CNC(=O)C(CS)CCC(C)C)n1Cc1ccc(-c2ccccc2C(=O)O)cc1 (racemic) | 0.126 µM | – | –
16 | CCOc1nc(CC)c(CNC(=O)[C@@H](S)CC(C)C)n1Cc1cc(F)c(-c2ccccc2C(=O)O)cc1F | 0.00501 µM | – | –
17 | CCCCc1nc(Cl)c(CNC(=O)C(CS)CC(C)C)n1Cc1ccc(-c2ccccc2C(=O)O)cc1 (racemic) | 0.0398 µM | – | –
18 | CCCCc1nc(CC(C)C)c(CNC(=O)[C@@H](CS)CC(C)C)n1Cc1ccc(-c2ccccc2C(=O)O)cc1 | 0.00794 µM | – | –
19 | CCCCc1nc(Cl)c(CNC(=O)C(CS)CC2CCCCC2)n1Cc1ccc(-c2ccccc2C(=O)O)cc1 (racemic) | 0.251 µM | – | –

Continued, in another order:

Row | Ki [1] | Structure (SMILES) | inhibition in vivo at 3 mg/kg (Rattus norvegicus) | further results
20 | 0.1 µM | CCCCc1nc(Cl)c(CNC(=O)[C@H](CS)CC(C)C)n1Cc1ccc(-c2ccccc2C(=O)O)cc1 | – | –
21 | 0.631 µM | CCCCc1nc(Cl)c(CNC(=O)C(CS)C(C)CC)n1Cc1ccc(-c2ccccc2C(=O)O)cc1 (racemic) | – | –
22 | 0.0794 µM | CCCCc1nc(Cl)c(CNC(=O)C(CS)Cc2ccccc2)n1Cc1ccc(-c2ccccc2C(=O)O)cc1 (racemic) | – | –
23 | 0.02 µM | CCCOc1nc(CC)c(CNC(=O)[C@@H](S)CC(C)C)n1Cc1ccc(-c2ccccc2C(=O)O)cc1 | 23% | –
24 | 0.0158 µM | CCCCc1nc(Cl)c(CNC(=O)C(CS)Cc2ccccc2)n1Cc1ccc(-c2ccccc2-c2nnn[nH]2)cc1 (racemic) | – | –
25 | 0.00501 µM | CCCCc1nc(CC)c(CNC(=O)[C@@H](CS)CC(C)C)n1Cc1ccc(-c2ccccc2C(=O)O)cc1 | 68% | –
26 | 0.00631 µM | CCCCc1nc(C2CC2)c(CNC(=O)[C@@H](CS)CC(C)C)n1Cc1ccc(-c2ccccc2C(=O)O)cc1 | 55% | –
27 | 0.158 µM | CCCCc1nc(Cl)c(CNC(=O)C(CS)Cc2ccc3ccccc3c2)n1Cc1ccc(-c2ccccc2C(=O)O)cc1 (racemic) | – | –
28 | 0.126 µM | CCCCc1nc(Cl)c(CNC(=O)C(CS)CCCC)n1Cc1ccc(-c2ccccc2C(=O)O)cc1 (racemic) | – | –
29 | 0.00501 µM | CCOc1nc(CC)c(CNC(=O)[C@@H](S)CC(C)C)n1Cc1ccc(-c2ccccc2C(=O)O)c(F)c1 | 57% | –
30 | 0.00126 µM | CCOc1nc(CC)c(CNC(=O)[C@@H](CS)CC(C)C)n1Cc1ccc(-c2ccccc2C(=O)O)c(F)c1 | – | –
31 | 0.0316 µM | CCCCc1nc(Cl)c(CNC(=O)C(CS)CC2CC2)n1Cc1ccc(-c2ccccc2C(=O)O)cc1 (racemic) | – | –
32 | 0.0631 µM | CCCCc1nc(Cl)c(CNC(=O)[C@@H](S)CC(C)C)n1Cc1ccc(-c2ccccc2C(=O)O)cc1 | – | –
33 | 0.0794 µM | CCCCc1nc(Cl)c(CNC(=O)C(CS)C(C)c2ccccc2)n1Cc1ccc(-c2ccccc2C(=O)O)cc1 (racemic) | – | –
34 | 0.0501 µM | CCCCc1nc(Cl)c(CNC(=O)C(CS)CC(CC)CC)n1Cc1ccc(-c2ccccc2C(=O)O)cc1 (racemic) | – | –
35 | 0.0501 µM | CCCCc1nc(Cl)c(CNC(=O)C(CS)CC2CCCC2)n1Cc1ccc(-c2ccccc2C(=O)O)cc1 (racemic) | – | –
36 | 0.0158 µM | CCCCc1nc(Cl)c(CNC(=O)[C@@H](CS)CC(C)C)n1Cc1ccc(-c2ccccc2C(=O)O)cc1 | 11% | –
37 | 0.01 µM | CCCCc1nc(Cl)c(CNC(=O)CNC(=O)C(CS)Cc2ccccc2)n1Cc1ccc(-c2ccccc2-c2nnn[nH]2)cc1 (racemic) | – | –
38 | 0.0316 µM | CCCCc1nc(C2CC2)c(CNC(=O)[C@@H](S)CC(C)C)n1Cc1ccc(-c2ccccc2C(=O)O)cc1 | 5% | –
39 | 0.126 µM | CCCCc1nc(Cl)c(CNC(=O)[C@H](S)CC(C)C)n1Cc1ccc(-c2ccccc2C(=O)O)cc1 | – | –
40 | 0.0316 µM | CCCCc1nc(CC(C)C)c(CNC(=O)[C@@H](S)CC(C)C)n1Cc1ccc(-c2ccccc2C(=O)O)cc1 | 32% | –
